CAL PDZ FP-1 = CAL PDZ (human) peptide binding inhibition; Q9HD26; purified CAL PDZ, TMR-peptide fluorescence polarization, 1 h; inhibition, % at 24.9 µM; 300,000 compounds, 0.92% hits;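 active means mean inhibition of at least 30% with at least half of replicates also reaching 30%; inconclusive means no clear call, values can overlap the other calls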;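 further: 0% = DMSO neutral control and 100% = excess unlabeled competitor peptide PRC23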
S100A4 MyoIIA = blocks human S100A4 binding to myosin IIA peptide | P26447 | S100A4/TAMRA-MyoIIA peptide fluorescence polarization | inhibition, % at 10.7 µM | 360,000 compounds, 0.14% hits;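 active means mean inhibition of at least 70% across replicates, with every replicate also reaching that level; inconclusive means mean inhibition reaches 70% but some replicates fall short; inactive means mean inhibition below 70%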
Target sequence (P26447 whole entry, looked up): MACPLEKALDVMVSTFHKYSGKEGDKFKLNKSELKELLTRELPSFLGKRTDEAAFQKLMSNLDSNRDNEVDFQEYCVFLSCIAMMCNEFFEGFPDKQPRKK
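Material: S100A4 monomer (human). Medium: Calcium-containing HEPES buffer, pH 7.2. Probe or stimulus: labelled myosin peptide probe, 5 nM. Compound dosing: one concentration per compound. Timing: polarization read 5 min after assay mix addition, stable 5–60 min. Benchmarks: DMSO as neutral control, TFP as positive control.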
CAL PDZ FP-2 = blocks peptide binding to human CAL PDZ domain; 330,000 compounds, 0.02% hits; inhibition, % at 20 µM; AID 504414; Q9HD26; purified CAL PDZ, TMR-peptide fluorescence polarization, 1 h;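 active means highest replicate inhibition of at least 40%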;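 further: plate controls were DMSO neutral control wells for no effect and unlabeled competitor peptide control wells for full effect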
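material = purified tagged CAL PDZ domain construct (CerCALP) | compound dosing = 20 µM, one dose | times = 1 h at RT | measured by = fluorescence polarization from S- and P-plane intensities, G-factor corrected | read-out = inhibition from polarization loss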
C2C12 statin = suppressors of simvastatin-induced myotoxicity in C2C12 myotubes; ATP luminescence, 48 h; scaled: DMSO 0, geranylgeraniol control 100; rescue of ATP level, % at 7.49 µM; 330,000 compounds, 0.78% hits; AID 602340;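 active means mean ATP rescue above about 67%, or every replicate alone reaching that limit, limit read from the data, passing the limit was not always enough; inconclusive means no clear call, values can overlap the other calls; inactive means mean under the limit and some replicate under it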;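 further: myotubes were challenged with 10 µM simvastatin during compound exposure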
dFosB act = enhances mouse delta FosB homodimer DNA binding; P13346; purified delta FosB, TAMRA-CDK5 oligo fluorescence polarization; percent of positive-control signal above neutral wells; activation, % at 25 µM; 340,000 compounds, 0.99% hits; AID 493131;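 active means mean activation above about 17%, with every replicate also reaching it, limit read from the data, passing the limit was not always enough; inconclusive means only one of the two conditions met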
Target sequence (P13346 whole entry, looked up): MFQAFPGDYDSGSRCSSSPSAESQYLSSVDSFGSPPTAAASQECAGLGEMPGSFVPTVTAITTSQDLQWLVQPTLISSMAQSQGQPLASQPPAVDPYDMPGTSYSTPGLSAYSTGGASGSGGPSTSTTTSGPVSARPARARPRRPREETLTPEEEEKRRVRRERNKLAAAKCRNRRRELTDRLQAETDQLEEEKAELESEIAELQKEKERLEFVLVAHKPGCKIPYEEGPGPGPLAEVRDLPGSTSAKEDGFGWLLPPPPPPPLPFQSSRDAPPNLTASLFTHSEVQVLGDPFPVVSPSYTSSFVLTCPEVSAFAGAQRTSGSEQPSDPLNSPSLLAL
CDK5 inh = blocks human CDK5/p35 kinase activity. Q00535+Q15078. Recombinant CDK5/p35, ADP-Glo luminescence, 60 min. inhibition, % at 10 µM. 330,000 compounds, 0.01% hits. AID 488839;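 active means highest replicate inhibition of at least 50% and at least 75% of replicates reaching 50%; inconclusive means only one of the two criteria met; inactive means both criteria failed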;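 further: plate controls were DMSO neutral control for no effect and GW8510 at 10 µM for full effect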
Active calls of the source: *; ? = inconclusive; . = no result given; ! = not confirmed by another sample. Sampled rows, rich in hits. Any-hit rate of the full collection: about 2%.

SMILES | CAL PDZ FP-1 | S100A4 MyoIIA | CAL PDZ FP-2 | C2C12 statin | dFosB act | CDK5 inh
CN(Cc1ccon1)C(=O)CC1C(=O)NCCN1Cc1cccc(F)c1F (stereo unspecified) | 0 | -2 | 0 | 1 | 1 | 1
CC(=O)c1cccc(NC(=O)c2cccc3c(-c4cccc(C(N)=O)c4)coc23)c1 | . | -7 | . | -24 | . | .
CCc1nn(CC(=O)N(C)C2CCCCC2)c(=O)c2cc3cc(C)ccc3n12 | 104* | 1 | 0 | -20 | -13 | 1
Fc1cccc(CN2CCN3CCCC3C2C2CCCCC2)c1 (stereo unspecified) | -1 | . | -3 | 129* | -6 | 0
CSc1nc2ccsc2c(=O)n1-c1cccnc1 | 0 | 2 | 0 | 2 | -3 | -3
COc1ccc(OC)c(S(=O)(=O)Nc2ccccc2C)c1 | -2 | -1 | -2 | 100* | -7 | -3
CC(CCc1ccccc1)NC(=O)CN1CCN(Cc2ccc(Cl)cc2)C1=O (stereo unspecified) | . | -7 | -1 | 67* | -8 | -1
COc1ccc(Nc2nc(NCc3ccco3)nc(N/N=C/c3ccccc3)n2)cc1 | -2 | . | 0 | 6 | 29* | 1
COCC(=O)Nc1ccc2c(c1)OC[C@H](C)N(C(=O)c1ccncc1)C[C@H](C)[C@@H](OC)CN(C)C2=O | . | 4 | . | -12 | . | .
Cc1ccc(S(=O)c2ccc(C)cc2)cc1 | 0 | . | -1 | 1 | 8 | -1
CN(C)c1ccc2c(c1)[C@H]1C[C@@H](CC(=O)NCc3ccncc3)O[C@@H](CO)[C@H]1O2 | . | -12 | . | 0 | . | .
N#Cc1cccc(-c2ccc3c(c2)[C@@H]2[C@@H](CCN2C(=O)c2ccncc2)[C@@H](CO)N3)c1 | . | 98* | . | -40 | . | .
C[C@@H]1CN([C@H](C)CO)C(=O)c2cc(NC(=O)Nc3cccc4ccccc34)ccc2O[C@H]1CN(C)Cc1ccc(C(=O)Nc2ccccc2N)cc1 | . | 7 | . | 30 | . | .
O=C(CN(C(=O)CNC(=O)c1ccco1)c1ccc2c(c1)OCCO2)NC1CCCCC1 | 1 | -4 | 1 | . | -4 | 0
COc1ccc(C/C(N)=N/OC(=O)C(c2ccccc2)c2ccccc2)cc1OC | -2 | . | -3 | 22 | -1 | -3
COc1cc(C(=O)Oc2ccccc2OC(=O)c2cc(OC)c(OC)c(OC)c2)cc(OC)c1OC | -5 | -5 | 0 | 4 | -16 | 2
COCCn1c(SCC(=O)NCc2ccc3c(c2)OCO3)nnc1-c1c[nH]c2ccccc12 | 64* | -4 | -1 | 2 | -8 | 0
CCn1c(-c2cc(-c3cccc(OC)c3)nc3ccccc23)n[nH]c1=S | . | -5 | -3 | 48 | -13 | 3
COCCNC(=O)C[C@@H]1CC[C@H]2[C@@H](COC[C@H](O)CN2Cc2cccc(-c3ccncc3)c2)O1 | . | 90* | . | 14 | . | .
CCOc1cc(-c2nc(C)c(C(C)=O)n2O)ccc1OCC(=O)Nc1ccccc1 | 38* | -7 | -1 | 12 | -5 | 2
CCNc1nc(NCc2ccccc2)nc(SCC(=O)Nc2ccccc2)n1 | -3 | . | -1 | . | 4 | -3
COc1ccc(C2CC(=O)c3cnc(N)nc3C2)c(OC)c1 (stereo unspecified) | -4 | . | -2 | 106* | -4 | 4
CCC(=O)Nc1ccc2c(c1)OC[C@@H](C)N(Cc1ccccn1)C[C@@H](C)[C@H](OC)CN(C)C2=O | . | 0 | . | 19 | . | .
COc1ccc(C2(C)NC(=O)N(CC(=O)c3cc(C)n(C4CC4)c3C)C2=O)cc1OC (stereo unspecified) | 54* | -13 | -1 | -8 | -9 | 2
CC1(CSc2ccccc2)CC(=O)N1 (stereo unspecified) | . | -3 | . | 14 | . | .
SMILES | CAL PDZ FP-1 | S100A4 MyoIIA | CAL PDZ FP-2 | C2C12 statin | dFosB act | CDK5 inh
Cc1ccc(C2CC(c3cccs3)=NN2C(=O)c2ccc(Br)o2)cc1 (stereo unspecified) | -1 | . | -1 | 93* | -9 | 0
Cc1ccc2sc(N(CCCN(C)C)C(=O)c3ccc(S(=O)(=O)N4CCc5ccccc5C4)cc3)nc2c1C | . | 0 | 1 | 10 | 38* | 1
CCOc1ccc(NC(=O)CNC(=O)c2ccco2)cc1 | -1 | 2 | -1 | -14 | 2 | 2
COc1ccccc1-c1ccccc1[C@H]1[C@@H](CO)N(C(=O)C2CCOCC2)[C@H]1C#N | . | 32 | . | . | . | .
O=CN1CCC(=O)N(Cc2ccccc2)c2ccccc21 | 0 | . | -1 | 109* | 5 | 0
CO[C@@H](CN(C)Cc1cc(F)ccc1F)[C@@H](C)CN([C@H](C)CO)S(=O)(=O)c1ccc(Cl)cc1 | . | 3 | . | -10 | . | .
O=C(Nc1ccc(C(=O)N2CCCCC2)cc1)c1ccc(Br)cc1 | -3 | . | -1 | . | 1 | 0
O=C(COC(=O)c1cn(-c2ccccc2)nc1-c1ccccc1)Nc1ncc(Cl)cc1Cl | 77* | 1 | 0 | 1 | -6 | -4
COC(=O)c1ccc2c(=O)n(Cc3ccco3)c(SCC(=O)Nc3ccccc3Cl)nc2c1 | -3 | . | 0 | 2 | -6 | 1
O=C(COC(=O)c1ccccc1O)Nc1ccc2ccccc2c1 | . | -7 | 0 | 6 | ? | 1
CCNC(=O)Cn1cc(C#N)c2ccccc21 | -2 | . | 0 | 93* | -6 | -1
Cc1ccc(CNC(=O)/C=C/c2ccc(S(=O)(=O)N3CCOCC3)cc2)cc1 | -2 | 6 | 0 | . | 5 | -1
Cc1ccc(C)c(NNC(=O)C(=O)NNc2cc(C)ccc2C)c1 | . | -5 | . | . | . | .
Cc1cc(C)n(C(=O)c2ccc(S(=O)(=O)NCC3CCCO3)cc2)n1 (stereo unspecified) | 5 | . | 0 | 112* | -7 | 0
Nc1ccc(C(=O)Nc2ccc3cc(S(=O)(=O)O)ccc3c2)cc1 | 12 | -6 | -2 | 93* | 4 | 1
CCOC(=O)C1CCN(C(=O)/C(=C/c2ccccc2)NC(=O)c2ccccc2)CC1 | 51* | 3 | . | -6 | -7 | -2
CCCNC(=O)N1C[C@H](O)COC[C@@H]2O[C@@H](CC(=O)NCCCN3CCOCC3)CC[C@H]21 | . | 107*! | . | -28 | . | .
O=C(Nc1ccc(CN2CCOCC2)cc1)c1ccc(-c2cccc(Cl)c2)o1 | 89* | . | -3 | 6 | -20 | 3
COCC(=O)N1[C@H](CO)[C@@H](c2ccccc2)C12CN(C(=O)Cc1ccccn1)C2 | . | 97* | . | . | . | .
O=C(COC(=O)Cc1ccc(F)cc1)NC1CCCCC1 | 34* | -5 | 0 | 5 | -5 | 0
COc1ccc(NS(=O)(=O)c2cccc(C(=O)N/N=C/c3cccs3)c2)cc1 | -5 | -35 | -2 | . | 12 | 0
COc1ccc(NC(=O)N(C)C[C@@H]2Oc3ccc(NS(=O)(=O)c4c(C)noc4C)cc3C(=O)N([C@@H](C)CO)C[C@@H]2C)cc1 | . | -17 | . | -8 | . | .
Cc1ccc(-c2cc(C(=O)Nc3ccncc3)c3ccccc3n2)cc1 | 32* | -9 | -4 | 23 | -11 | 0
